Assay type in all cases: functional
For assay [1], the system named is Streptococcus pyogenes. Kind of assay: Antibacterial activity against clinically isolated erythromycin-susceptible Streptococcus pyogenes S2 by broth microdilution method. The gist of the method: (§1)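 Broth microdilution MIC following the NCCL-recommended method. Panel of sensitive and resistant Gram-positive strains: S. pyogenes S2 (erythromycin-susceptible clinical isolate), S. aureus ATCC25923 and S. pneumoniae ATCC49619 (erythromycin-susceptible). Azithromycin and clarithromycin were run alongside as references.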

For assay [2], the system named is Streptococcus pneumoniae. Put plainly: Potency index, ratio of AZM MIC to test compound MIC for erythromycin-resistant Streptococcus pneumoniae B1 expressing ermB gene.
For assay [3], the system named is Staphylococcus aureus. Put plainly: Antibacterial activity against methicillin-susceptible Staphylococcus aureus ATCC 29213 by broth microdilution method. Put shortly:
(§2)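 MICs measured in vitro by broth microdilution following NCCL recommendations, against a Gram-positive panel of sensitive and resistant strains. Azithromycin and clarithromycin were tested alongside as references.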

For assay [4], the system named is Staphylococcus aureus. Put plainly: Antibacterial activity against clinically isolated penicillin-resistant Staphylococcus aureus by broth microdilution method. Put shortly: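 Clinical penicillin-resistant S. aureus isolate, not further characterized, tested in a Gram-positive panel. MIC was measured by broth microdilution following NCCL recommendations, with azithromycin and clarithromycin as references.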

For assay [5], the system named is Streptococcus pneumoniae. Kind of assay: Antibacterial activity against erythromycin-resistant Streptococcus pneumoniae B1 expressing ermB gene by broth microdilution method. Put shortly:
as §2

Assay [6] deals with Staphylococcus aureus. Put plainly: Antibacterial activity against erythromycin-susceptible Staphylococcus aureus ATCC 25923 by broth microdilution method. Put shortly:
as §1

In assay [7] the test system is Streptococcus pneumoniae. Put plainly: Antibacterial activity against erythromycin-resistant Streptococcus pneumoniae AB11 expressing ermB and mefA genes by broth microdilution method. The gist of the method: as §2
Assay [8] concerns Streptococcus pneumoniae. Put plainly: Potency index, ratio of EMA MIC to test compound MIC for erythromycin-resistant Streptococcus pneumoniae B1 expressing ermB gene.
Assay [9] has as its system Streptococcus pneumoniae. Put plainly: Antibacterial activity against erythromycin-resistant Streptococcus pneumoniae A22072 expressing mefA gene by broth microdilution method. The gist of the method: as §2
In assay [10] the test system is Streptococcus pneumoniae. Kind of assay: Antibacterial activity against erythromycin-susceptible Streptococcus pneumoniae ATCC 49619 by broth microdilution method. The gist of the method: as §1
The subject of assay [11] is Streptococcus pyogenes. Kind of assay: Antibacterial activity against clinically isolated erythromycin-resistant Streptococcus pyogenes R2 by broth microdilution method. The gist of the method:
as §2

For assay [12], the system named is Streptococcus pyogenes. Kind of assay: Potency index, ratio of EMA MIC to test compound MIC for clinically isolated erythromycin-resistant Streptococcus pyogenes R2.
In assay [13] the test system is Streptococcus pyogenes. Kind of assay: Potency index, ratio of AZM MIC to test compound MIC for clinically isolated erythromycin-resistant Streptococcus pyogenes R2.
For assay [14], the system named is Streptococcus pneumoniae. Kind of assay: Potency index, ratio of EMA MIC to test compound MIC for erythromycin-resistant Streptococcus pneumoniae A22072 expressing mefA gene.
The subject of assay [15] is Streptococcus pneumoniae. Put plainly: Potency index, ratio of AZM MIC to test compound MIC for erythromycin-resistant Streptococcus pneumoniae A22072 expressing mefA gene.

SMILES strings stand for the structures. ≈ marks a conversion by molar mass, not a printed value.

In the case of `CC[C@@H]1OC(=O)[C@H](C)[C@@H](O[C@H]2C[C@@](C)(OC)[C@@H](OC(=O)NNC(=O)/C=C/c3cccs3)[C@H](C)O2)[C@@H](C)[C@@H](O[C@@H]2O[C@H](C)C[C@H](N(C)C)[C@H]2O)[C@](C)(O)C[C@@H](C)CN(C)[C@H](C)[C@@H](OC(=O)NCc2ccc(OC)cc2)[C@]1(C)O`, the minimum inhibitory concentration (MIC) was 0.25 µg/mL (≈ 0.226 µM) against Streptococcus pyogenes [1]; 1 µg/mL (≈ 0.904 µM) against Staphylococcus aureus [3]; 2 µg/mL (≈ 1.81 µM) in the assay on Staphylococcus aureus [4]; 0.5 µg/mL (≈ 0.452 µM) against Streptococcus pneumoniae [5]; 0.5 µg/mL (≈ 0.452 µM) against Staphylococcus aureus [6]; 1 µg/mL (≈ 0.904 µM) against Streptococcus pneumoniae [7]. For the same compound, the values for the minimal inhibitory concentration (MIC) in the assay on Streptococcus pneumoniae [9], in the assay on Streptococcus pneumoniae [10] and in the assay with Streptococcus pyogenes [11] were 0.03 µg/mL (≈ 0.0271 µM), 0.25 µg/mL (≈ 0.226 µM) and 32 µg/mL (≈ 28.9 µM), respectively. In addition, the Ratio with Streptococcus pneumoniae [2] and in the assay with Streptococcus pneumoniae [8] was 256 in each case.

As for `CC[C@H]1OC(=O)[C@@H](C)[C@H](O[C@@H]2C[C@](C)(OC)[C@H](OC(=O)NNC(=O)/C=C/c3ccc(Cl)cc3)[C@@H](C)O2)[C@H](C)[C@H](O[C@H]2O[C@@H](C)C[C@@H](N(C)C)[C@@H]2O)[C@@](C)(O)C[C@H](C)CN(C)[C@@H](C)[C@H](OC(=O)NCc2ccc(OC)cc2)[C@@]1(C)O`, the MIC came to 0.5 µg/mL (≈ 0.441 µM) against Streptococcus pyogenes [1]; 2 µg/mL (≈ 1.76 µM) with Staphylococcus aureus [3]; 2 µg/mL (≈ 1.76 µM) in the assay on Staphylococcus aureus [4]; 0.25 µg/mL (≈ 0.22 µM) in the assay with Streptococcus pneumoniae [5]; 0.5 µg/mL (≈ 0.441 µM) in the assay on Staphylococcus aureus [6]; 1 µg/mL (≈ 0.881 µM) with Streptococcus pneumoniae [7]. Moreover, the MIC in the assay on Streptococcus pneumoniae [9] is 0.12 µg/mL (≈ 0.106 µM); against Streptococcus pneumoniae [10], 0.5 µg/mL (≈ 0.441 µM); against Streptococcus pyogenes [11], 4 µg/mL (≈ 3.52 µM). Further, the Ratio came to 512 in the assay with Streptococcus pneumoniae [2], 512 in the assay on Streptococcus pneumoniae [8], 32 in the assay with Streptococcus pyogenes [12] and 32 with Streptococcus pyogenes [13].

On to `CC[C@H]1OC(=O)[C@@H](C)[C@H](O[C@H]2C[C@@](C)(OC)[C@@H](OC(=O)NNC(=O)/C=C/c3cccs3)[C@H](C)O2)[C@@H](C)[C@H](O[C@H]2O[C@@H](C)C[C@@H](N(C)C)[C@@H]2O)[C@@](C)(O)C[C@H](C)CN(C)[C@@H](C)[C@@H]2OC(=O)O[C@@]12C`, for which the MIC came to 0.25 µg/mL (≈ 0.258 µM) with Streptococcus pyogenes [1]; 64 µg/mL (≈ 66 µM) against Staphylococcus aureus [3]; 64 µg/mL (≈ 66 µM) against Staphylococcus aureus [4]; 2 µg/mL (≈ 2.06 µM) against Streptococcus pneumoniae [5]; 32 µg/mL (≈ 33 µM) against Staphylococcus aureus [6]; 4 µg/mL (≈ 4.13 µM) in the assay with Streptococcus pneumoniae [7]. In addition, the minimal inhibitory concentration (MIC) was 0.015 µg/mL (≈ 0.0155 µM) against Streptococcus pneumoniae [9], 8 µg/mL (≈ 8.25 µM) in the assay on Streptococcus pneumoniae [10] and at least 128 µg/mL in the assay on Streptococcus pyogenes [11]. For the same compound, the Ratio in the assay on Streptococcus pneumoniae [14] stood at 512; with Streptococcus pneumoniae [15], 256.

For `CC[C@H]1OC(=O)[C@@H](C)[C@H](O[C@@H]2C[C@](C)(OC)[C@H](OC(=O)NNC(=O)/C=C/c3ccc(Br)cc3)[C@@H](C)O2)[C@H](C)[C@H](O[C@H]2O[C@@H](C)C[C@@H](N(C)C)[C@@H]2O)[C@@](C)(O)C[C@H](C)CN(C)[C@@H](C)[C@H](OC(=O)NCc2ccc(OC)cc2)[C@@]1(C)O`, the MIC is 0.5 µg/mL (≈ 0.424 µM) against Streptococcus pyogenes [1]; 2 µg/mL (≈ 1.7 µM) in the assay on Staphylococcus aureus [3]; 2 µg/mL (≈ 1.7 µM) against Staphylococcus aureus [4]; 0.5 µg/mL (≈ 0.424 µM) with Streptococcus pneumoniae [5]; 1 µg/mL (≈ 0.848 µM) with Staphylococcus aureus [6]; 1 µg/mL (≈ 0.848 µM) in the assay with Streptococcus pneumoniae [7]. Also, the values for the MIC with Streptococcus pneumoniae [9], against Streptococcus pneumoniae [10] and against Streptococcus pyogenes [11] were 0.25 µg/mL (≈ 0.212 µM), 0.25 µg/mL (≈ 0.212 µM) and 16 µg/mL (≈ 13.6 µM), respectively. Also, the Ratio with Streptococcus pneumoniae [2] and in the assay with Streptococcus pneumoniae [8] was 256 in each case.

Values taken from ChEMBL document CHEMBL3734701, “Synthesis and antibacterial activity of 4″-O-(trans-β-arylacrylamido)carbamoyl azithromycin analogs” (2015).
